Laboratory results as given in ChEMBL document CHEMBL2384900, “Synthesis and cytotoxicity of oligomycin A derivatives modified in the side chain” (Bioorg Med Chem, 2013).

How the values were obtained:
[1] = tested on: Streptomyces fradiae; assay: Antibacterial activity against Streptomyces fradiae ATCC 19609 at 0.1 nmol/disk after 24 hrs; assay type: functional
Summary of the method: (§1)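 Disk diffusion assay. Streptomyces fradiae spores are mixed into MG soft agar (0.7% agar, pH 7.5) and poured over MG agar plates (2% agar), 10⁷ spores per dish. After the agar sets, paper disks impregnated with compound are placed on the plates. Plates are incubated 24 h at 28 °C, and the diameter of the growth-inhibition halo around each disk is measured.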

[2] = tested on: HCT-116; assay: Cytotoxicity against human HCT116 cells after 72 hrs by MTT assay; assay type: functional, cell-based; details: HCT-116, 72 h
Summary of the method: (§2)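 Cells are exposed to compound for 72 h, and viability is then read by MTT assay. IC50 is reported as the mean of 3 independent measurements with SD. hFB-hTERT6 is a non-malignant human skin fibroblast line.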

[3] = tested on: K562; assay: Cytotoxicity against human K562 cells after 72 hrs by MTT assay; assay type: functional, cell-based; details: K562, 72 h; summary of the method: as §2
[4] = Cytotoxicity against human hFB-hTERT6 cells after 72 hrs by MTT assay; assay type: cell-based; details: hFB-hTERT6, 72 h; summary of the method: as §2
[5] = tested on: Streptomyces fradiae; assay: Antibacterial activity against Streptomyces fradiae ATCC 19609 at 1 nmol/disk after 24 hrs; assay type: functional; summary of the method: as §1
[6] = tested on: Streptomyces fradiae; assay: Antibacterial activity against Streptomyces fradiae ATCC 19609 at 10 nmol/disk after 24 hrs; assay type: functional; summary of the method: as §1
[7] = tested on: Streptomyces fradiae; assay: Antibacterial activity against Streptomyces fradiae ATCC 19609 at 100 nmol/disk after 24 hrs; assay type: functional; summary of the method: as §1
[8] = tested on: Streptomyces fradiae; assay: Antibacterial activity against Streptomyces fradiae ATCC 19609 at 0.001 nmol/disk after 24 hrs; assay type: functional
Summary of the method: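 Disk diffusion on S. fradiae: spore suspension mixed into MG soft agar (0.7%), pH 7.5, poured over MG agar (2%) at 10⁷ spores per dish; after solidification, paper disks carrying test compound laid on lawn; grown 24 h at 28 °C; growth-inhibition halo diameter around disks measured.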

CC[C@H]1/C=C/C=C/C[C@@H](C)[C@H](O)[C@@](C)(O)C(=O)[C@@H](C)[C@H](O)[C@@H](C)C(=O)[C@@H](C)[C@H](O)[C@@H](C)/C=C/C(=O)O[C@@H]2[C@H](C)[C@H](CC1)O[C@]1(CC[C@H](C)[C@H](C[C@@H](C)OS(C)(=O)=O)O1)[C@H]2C
diameter of the inhibition zone (DIZ) [1]: 9.5 mm
IC50 [2]: 6400 nM
IC50 [3]: 5800 nM

CC[C@H]1/C=C/C=C/C[C@@H](C)[C@H](O)[C@@](C)(O)C(=O)[C@@H](C)[C@H](O)[C@@H](C)C(=O)[C@@H](C)[C@H](O)[C@@H](C)/C=C/C(=O)O[C@@H]2[C@H](C)[C@H](CC1)O[C@]1(CC[C@H](C)[C@H](C[C@H](C)N=[N+]=[N-])O1)[C@H]2C
IC50 [4]: 1900 nM
IC50 [2]: 200 nM
diameter of the inhibition zone (DIZ) [5]: 7.5 mm
IC50 [3]: 140 nM

CC[C@H]1/C=C/C=C/C[C@@H](C)[C@H](O)[C@@](C)(O)C(=O)[C@@H](C)[C@H](O)[C@@H](C)C(=O)[C@@H](C)[C@H](O)[C@@H](C)/C=C/C(=O)O[C@@H]2[C@H](C)[C@H](CC1)O[C@]1(CC[C@H](C)[C@H](C[C@H](C)n3cc(-c4ccccc4)nn3)O1)[C@H]2C
diameter of the inhibition zone (DIZ) [1]: 7.5 mm
IC50 [4]: 3000 nM
IC50 [3]: 150 nM

CC[C@H]1/C=C/C=C/C[C@@H](C)[C@H](O)[C@@](C)(O)C(=O)[C@@H](C)[C@H](O)[C@@H](C)C(=O)[C@@H](C)[C@H](O)[C@@H](C)/C=C/C(=O)O[C@@H]2[C@H](C)[C@H](CC1)O[C@]1(CC[C@H](C)[C@H](C[C@H](C)n3cc(C(=O)OC)nn3)O1)[C@H]2C
IC50 [4]: 2000 nM
diameter of the inhibition zone (DIZ) [6]: 8 mm
IC50 [3]: 150 nM

CC[C@H]1/C=C/C=C/C[C@@H](C)[C@H](O)[C@@](C)(O)C(=O)[C@@H](C)[C@H](O)[C@@H](C)C(=O)[C@@H](C)[C@H](O)[C@@H](C)/C=C/C(=O)O[C@@H]2[C@H](C)[C@H](CC1)O[C@]1(CC[C@H](C)[C@H](C[C@H](C)n3cc(C(=O)O)nn3)O1)[C@H]2C
IC50 [4]: > 50000 nM
diameter of the inhibition zone (DIZ) [7]: 8 mm
IC50 [3]: > 12500 nM

CC[C@H]1/C=C/C=C/C[C@@H](C)[C@H](O)[C@@](C)(O)C(=O)[C@@H](C)[C@H](O)[C@@H](C)C(=O)[C@@H](C)[C@H](O)[C@@H](C)/C=C/C(=O)O[C@@H]2[C@H](C)[C@H](CC1)O[C@]1(CC[C@H](C)[C@H](C[C@H](C)n3cc(C(=O)NCCN(C)C)nn3)O1)[C@H]2C
IC50 [4]: 2000 nM
IC50 [2]: 700 nM
diameter of the inhibition zone (DIZ) [5]: 8 mm
IC50 [3]: 220 nM

CC[C@@H]1/C=C/C=C/C[C@H](C)[C@H](O)[C@](C)(O)C(=O)[C@H](C)[C@@H](O)[C@H](C)C(=O)[C@H](C)[C@@H](O)[C@H](C)/C=C/C(=O)O[C@H]2[C@@H](C)[C@@H](CC1)O[C@@]1(CC[C@@H](C)[C@@H](C[C@H](C)O)O1)[C@@H]2C [OLIGOMYCIN A]
IC50 [4]: 7500 nM
diameter of the inhibition zone (DIZ) [8]: 10 mm
IC50 [2]: 1000 nM
IC50 [3]: 160 nM
